# Experiment: Toxicity liver stage against HepG2, at 10uM
# Format: cell-based
# Design: test concentration 10 uM, cell line HepG2-A16-CD81EGFP
# Conditions: human, HepG2-A16-CD81EGFP cells; read-out: INHIBITION
# Procedure, shortened: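 Uninfected HepG2-A16-CD81EGFP cells, 3 × 10^3 per well, 1536-well, plated on prespotted compound at 10 μM final, parasite-free screening media added to match infected plates; puromycin 10 μM positive, DMSO 0.5% negative; run in parallel with 48 h PbLuc assay at 37 °C, 5% CO2; viability by CellTiter-Glo luminescence, normalized to controls.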
smiles,measurement,value
CSCC(C)(O)CNC(=O)Nc1ccc(C)cc1Br (centres undefined),cytotoxicity at 10 µM,-9.83%
COc1ccc(OC)c2c(C)cc(N(CCO)CCO)nc12,cytotoxicity at 10 µM,-114%
COc1cc(C)c(NC(=O)CCn2cccc2)cc1OC,cytotoxicity at 10 µM,1.61%
CC(C(=O)NCCc1ccc2c(c1)OCCO2)n1cncn1 (centres undefined),cytotoxicity at 10 µM,6.89%
CCc1noc(C2CCCCN2C(=O)c2ccc3c(c2)OCO3)n1 (centres undefined),cytotoxicity at 10 µM,1.75%
CO[C@@H]1CC[C@H]2[C@H]1OCCN2C(=O)C1CCOCC1,cytotoxicity at 10 µM,3.33%
COc1cccc([C@@H]2CCN(Cc3cn(C)c4ccccc34)C[C@H]2O)c1,cytotoxicity at 10 µM,14.7%
CCCN1CCC(c2nc3ccc(NCc4cccnc4)cn3n2)CC1,cytotoxicity at 10 µM,-121%
Cc1cnc(N2CCC3(CC2)CC(N(C)Cc2ccncc2)C3)nc1,cytotoxicity at 10 µM,8.73%
O=C(C1CC1)N1CCN(Cc2coc(-c3ccc(Cl)cc3)n2)CC1,cytotoxicity at 10 µM,17.3%
CCN(Cc1ccc(Cl)s1)S(=O)(=O)CC,cytotoxicity at 10 µM,-1.11%
CC1(C)CN(CC(O)C(C)(C)C)C(=O)CN(C(=O)c2ccccc2)C1 (centres undefined),cytotoxicity at 10 µM,-6.87%
COc1ccc(C(=O)N2C[C@@H](C)[C@@](C)(O)C2)cc1N1CCOCC1,cytotoxicity at 10 µM,11.3%
CC(C)(C)N1CC(C(=O)NCc2cn3cccnc3n2)CC1=O (centres undefined),cytotoxicity at 10 µM,-0.591%
CCc1nc(C2CCCN2C(=O)c2cnc3n[nH]c(C)c3c2)no1 (centres undefined),cytotoxicity at 10 µM,7.76%
CN(C)C[C@@H]1C[C@@H]2CN(Cc3nccn3C)CC[C@@H]2N1CC1CC1,cytotoxicity at 10 µM,-101%
Cc1cc(NC2CC3(CCN(Cc4cscn4)C3)C2)ncn1 (centres undefined),cytotoxicity at 10 µM,-2.13%
CC(=O)c1cccc(S(=O)(=O)NCC(C)(O)c2cccs2)c1 (centres undefined),cytotoxicity at 10 µM,-17%
CC(=O)NCC(=O)N1Cc2nccn2CC(COc2cccnc2)C1 (centres undefined),cytotoxicity at 10 µM,-2.6%
CS(=O)(=O)N[C@@H]1CN(C(=O)c2ccccn2)C[C@@H]2CCCO[C@@H]21,cytotoxicity at 10 µM,-74.8%
Cc1nc(NC(=O)c2ccc(-n3ncc(C#N)c3N)cc2)sc1C,cytotoxicity at 10 µM,7.13%
Cc1noc(CNC(=O)CN(C)c2nc3ccccc3s2)n1,cytotoxicity at 10 µM,-2.43%
CC(=O)Nc1nc(CN2CCCC2c2cnn(C)c2)cs1 (centres undefined),cytotoxicity at 10 µM,-11.8%
CCc1nc(CC(=O)N2CCn3c(nnc3C(F)(F)F)C2)cs1,cytotoxicity at 10 µM,-9.29%
Cc1cccc(S(=O)(=O)NC2CCN(CC(F)(F)F)C2)c1 (centres undefined),cytotoxicity at 10 µM,0.741%
CCOC(=O)C(C)Nc1ccc(CCN2CCOCC2)cc1 (centres undefined),cytotoxicity at 10 µM,-2.2%
CC(Cn1cccn1)NC(=O)NCc1ccccn1 (centres undefined),cytotoxicity at 10 µM,6.79%
CS(=O)(=O)CCNC(=O)c1cc2ccccc2nc1N1CCCC1,cytotoxicity at 10 µM,-6.78%
Cc1nc(-c2ccc(Cl)cc2)n(CC(=O)NC(C)C)c(=O)c1CCO,cytotoxicity at 10 µM,-8.88%
Cc1nccn1Cc1cccc(CNC(=O)c2ccn(C)c(=O)c2)c1,cytotoxicity at 10 µM,5.82%
Cc1nc(CN2CCO[C@@H]3CN(Cc4nccs4)C[C@@H]3C2)cs1,cytotoxicity at 10 µM,4.8%
CS(=O)(=O)NCc1noc2c1CN(C(=O)C1CCC1)CC2,cytotoxicity at 10 µM,-105%
CCOCc1ccccc1NC(=O)NCC(c1cnn(C)c1)N(C)C (centres undefined),cytotoxicity at 10 µM,3.96%
Cc1nccc(N2CCCC(c3nnc(Cn4ccnc4C)n3C)C2)n1 (centres undefined),cytotoxicity at 10 µM,-2.04%
c1cncc(C2COC3(CCN(Cc4ccsc4)CC3)C2)c1 (centres undefined),cytotoxicity at 10 µM,-3.74%
O=C(CCc1ccsc1)Nc1cccnc1N1CCCC1,cytotoxicity at 10 µM,-7.07%
CC(=O)c1ccc(N2CCC3(CC2)CC(=O)N(C)C3)nc1,cytotoxicity at 10 µM,-1.66%
COc1cnc(N2C[C@@H](CN3CCOCC3)[C@@H](CO)C2)nc1,cytotoxicity at 10 µM,-9.25%
O=C(c1cscn1)N1C[C@@H](Oc2cccnc2)[C@H]2OCCC[C@H]21,cytotoxicity at 10 µM,7.77%
CC(C(=O)Nc1ccccc1Sc1ccccc1)S(C)(=O)=O (centres undefined),cytotoxicity at 10 µM,-1.7%
Cc1noc(C)c1CNS(=O)(=O)N(C)Cc1ccccc1Br,cytotoxicity at 10 µM,17.8%
CC(C)c1nnc2n1CCN(C(=O)c1ccc(OCC3CC3)cc1)C2,cytotoxicity at 10 µM,-6.14%
O=C(Cc1cccs1)N1CCc2nnc(COc3cncnc3)n2CC1,cytotoxicity at 10 µM,8.61%
CC(CNC(=O)NCc1ccco1)CC1(C)OCCO1 (centres undefined),cytotoxicity at 10 µM,-7.25%

# From ChEMBL document CHEMBL4513216, “Probing the Open Global Health Chemical Diversity Library for Multistage-Active Starting Points for Next-Generation Antimalarials” (ACS Infect Dis, 2020)
